Reference: ChEMBL document CHEMBL1122395, “Tetracyclic chromophoric analogues of actinomycin D: synthesis, structure elucidation and interconvertibility from one form to another, antitumor activity, and structure-activity relationships” (1983)
≈ marks a conversion by molar mass, not a printed value. Starred links: 1 amine or outer side, 2 acyl side, 3 side chain; linkers in the order of their positions; H or OH if unused. Positions of bridges follow the written chain, without caps; N, C: chain ends. Non-standard residues stand in square brackets, D forms with d. Residues, ends and D or L forms follow the SMILES beside them. Chains are numbered I, II in the order given. Actinocin(1to9) = Cc1c2oc3c(C)ccc(C(=O)[*:2])c3nc-2c(C(=O)[*:1])c(N)c1=O; NMeV = CN[C@H](C(=O)O)C(C)C; Sar = CNCC(=O)O

Key:
P388 [1] = assay: Percent increase in life span observed in P-388 cells infected male CDF1 hybrid mice after intraperitoneal administration at 1200 ug/kg optimal dose; format: functional, Mus musculus
How it was run: (§1)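 Male CDF1 mice, seven per group, given 10^6 P388 cells ip on day 0. Drugs were given ip in 10% Me2SO-saline on days 1, 5 and 9, with solutions kept at 0-4 °C, protected from light and checked for homogeneity by HPLC. A range of doses was run and the optimal nontoxic dose reported. Read-outs were median survival time, percent increase in life span, and cures (over-60-day survivors, average of two experiments).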

CCRF-CEM = assay: Growth inhibitory activity against human lymphoblastic leukemia cells(CCRF-CEM); format: functional; conditions: read-out: ID50 (the source's name)
How it was run: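 Log-phase human lymphoblastic leukemia CCRF-CEM cells grown in suspension culture. Compounds dissolved in Me2SO, final growth medium contained 5% Me2SO. Test solutions kept at 0-4 °C, protected from light, homogeneity checked by HPLC before testing. ID50 reported in ng/mL.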

P388 [2] = assay: Median survival time observed in P-388 cells infected male CDF1 hybrid mice after intraperitoneal administration at 1200 ug/kg optimal dose; format: functional, Mus musculus; how it was run: as §1
Mus musculus = species: Mus musculus; assay: Male CDF1 hybrid treated mice out of seven which survived over 60 days after the treatment.; format: functional; how it was run: as §1
P388 [3] = assay: Median survival time observed in P-388 cells infected male CDF1 hybrid mice after intraperitoneal administration at 1800 ug/kg optimal dose; format: functional, Mus musculus; how it was run: as §1
P388 [4] = assay: Percent increase in life span observed in P-388 cells infected male CDF1 hybrid mice after intraperitoneal administration at 1800 ug/kg optimal dose; format: functional, Mus musculus; how it was run: as §1
Nucleic Acid = assay: (§2) Melting temperature of DNA-drug complex minus melting temperature of purified calf-thymus DNA; format: functional; conditions: Bos taurus
How it was run: (§3)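 Calf-thymus DNA, purified. ΔTm is the Tm of the DNA-drug complex minus the Tm of DNA alone. Medium was 0.01 M phosphate buffer, pH 7.0, with EDTA.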

Bos taurus = species: Bos taurus; assay: as §2; format: functional; how it was run: as §3
P388 [5] = assay: Median survival time observed in P-388 cells infected male CDF1 hybrid mice after intraperitoneal administration at 125 ug/kg optimal dose; format: functional, Mus musculus; how it was run: as §1
P388 [6] = assay: Percent increase in life span observed in P-388 cells infected male CDF1 hybrid mice after intraperitoneal administration at 125 ug/kg optimal dose; format: functional, Mus musculus; how it was run: as §1

| SMILES | ILS (P388 [1]) [%] | IC50 (CCRF-CEM) [µg/mL] | MST (P388 [2]) [days] | Cures (Mus musculus) | also measured |
| --- | --- | --- | --- | --- | --- |
| Cc1ccc(C(=O)N[C@@H]2C(=O)N[C@H](C(C)C)C(=O)N3CCC[C@H]3C(=O)N(C)CC(=O)N(C)[C@@H](C(C)C)C(=O)O[C@@H]2C)c2c1Oc1c(c(C(=O)N[C@@H]3C(=O)N[C@H](C(C)C)C(=O)N4CCC[C@H]4C(=O)N(C)CC(=O)N(C)[C@@H](C(C)C)C(=O)O[C@@H]3C)c3nc(-c4ccc(Cl)cc4Cl)c(=O)oc3c1C)N2 | 155 | 3.2 (≈ 2.22 µM) | 28 | 0 | – |
| Cc1ccc(C(=O)N[C@@H]2C(=O)N[C@H](C(C)C)C(=O)N3CCC[C@H]3C(=O)N(C)CC(=O)N(C)[C@@H](C(C)C)C(=O)O[C@@H]2C)c2c1Oc1c(c(C(=O)N[C@@H]3C(=O)N[C@H](C(C)C)C(=O)N4CCC[C@H]4C(=O)N(C)CC(=O)N(C)[C@@H](C(C)C)C(=O)O[C@@H]3C)c3nc(-c4ccccc4Cl)c(=O)oc3c1C)N2 | 172 | 1.8 (≈ 1.28 µM) | 30 | 1 | – |
| CCCCCCc1nc2c(C(=O)N[C@@H]3C(=O)N[C@H](C(C)C)C(=O)N4CCC[C@H]4C(=O)N(C)CC(=O)N(C)[C@@H](C(C)C)C(=O)O[C@@H]3C)c3c(c(C)c2oc1=O)Oc1c(C)ccc(C(=O)N[C@@H]2C(=O)N[C@H](C(C)C)C(=O)N4CCC[C@H]4C(=O)N(C)CC(=O)N(C)[C@@H](C(C)C)C(=O)O[C@@H]2C)c1N3 | 127 | 2.08 (≈ 1.51 µM) | 25 | 0 | – |
| Cc1ccc(C(=O)N[C@@H]2C(=O)N[C@H](C(C)C)C(=O)N3CCC[C@H]3C(=O)N(C)CC(=O)N(C)[C@@H](C(C)C)C(=O)O[C@@H]2C)c2c1Oc1c(c(C(=O)N[C@@H]3C(=O)N[C@H](C(C)C)C(=O)N4CCC[C@H]4C(=O)N(C)CC(=O)N(C)[C@@H](C(C)C)C(=O)O[C@@H]3C)c3nc(-c4c(F)c(F)c(F)c(F)c4F)oc3c1C)N2 | – | 12.5 (≈ 8.72 µM) | – | 0 | MST (P388 [3]): 19 days; ILS (P388 [4]): 72% |
| Cc1nc2c(C(=O)N[C@@H]3C(=O)N[C@H](C(C)C)C(=O)N4CCC[C@H]4C(=O)N(C)CC(=O)N(C)[C@@H](C(C)C)C(=O)O[C@@H]3C)c3c(c(C)c2o1)Oc1c(C)ccc(C(=O)N[C@@H]2C(=O)N[C@H](C(C)C)C(=O)N4CCC[C@H]4C(=O)N(C)CC(=O)N(C)[C@@H](C(C)C)C(=O)O[C@@H]2C)c1N3 | 91 | 2.9 (≈ 2.26 µM) | 21 | 0 | – |
| Cc1nc2c(C(=O)N[C@H]3C(=O)N[C@H](C(C)C)C(=O)N4CCC[C@H]4C(=O)N(C)CC(=O)N(C)[C@@H](C(C)C)C(=O)O[C@H]3C)c3nc4c(C(=O)N[C@@H]5C(=O)N[C@H](C(C)C)C(=O)N6CCC[C@H]6C(=O)N(C)CC(=O)N(C)[C@@H](C(C)C)C(=O)O[C@@H]5C)cc(=O)c(C)c-4oc3c(C)c2o1 | – | – | – | – | ΔTm (Nucleic Acid): 1 °C |
| Cc1ccc(C(=O)N[C@@H]2C(=O)N[C@H](C(C)C)C(=O)N3CCC[C@H]3C(=O)N(C)CC(=O)N(C)[C@@H](C(C)C)C(=O)O[C@@H]2C)c2c1Oc1c(c(C(=O)N[C@@H]3C(=O)N[C@H](C(C)C)C(=O)N4CCC[C@H]4C(=O)N(C)CC(=O)N(C)[C@@H](C(C)C)C(=O)O[C@@H]3C)c3nc(-c4ccc5ccccc5c4)c(=O)oc3c1C)N2 | 136 | 1 (≈ 0.703 µM) | 26 | 0 | – |
| Cc1c2oc3c(C)ccc(C(=O)N[C@@H]4C(=O)N[C@H](C(C)C)C(=O)N5CCC[C@H]5C(=O)N(C)CC(=O)N(C)[C@@H](C(C)C)C(=O)O[C@@H]4C)c3nc-2c(C(=O)N[C@@H]2C(=O)N[C@H](C(C)C)C(=O)N3CCC[C@H]3C(=O)N(C)CC(=O)N(C)[C@@H](C(C)C)C(=O)O[C@@H]2C)c(N)c1=O [DACTINOMYCIN] (I: T[dV]P[Sar][NMeV] / II: T[dV]P[Sar][NMeV]; ester I:1-I:C, II:1-II:C; linker I:N-II:N via Actinocin(1to9)) | – | 0.04 (≈ 0.0319 µM) | – | 1 | ΔTm (Bos taurus): 7.1 °C; MST (P388 [5]): 26 days; ILS (P388 [6]): 136% |
| Cc1nc2c(C(=O)N[C@H]3C(=O)N[C@H](C(C)C)C(=O)N4CCC[C@H]4C(=O)N(C)CC(=O)N(C)[C@@H](C(C)C)C(=O)O[C@H]3C)c3c(c(C)c2o1)Oc1c(C)ccc(C(=O)N[C@@H]2C(=O)N[C@H](C(C)C)C(=O)N4CCC[C@H]4C(=O)N(C)CC(=O)N(C)[C@@H](C(C)C)C(=O)O[C@@H]2C)c1N3 | – | – | – | – | ΔTm (Nucleic Acid): 0 °C |
